HSV replic up – HSV replication enhancement | maximum fold increase | HSV replication augmentation in cells, fold increase | 220,000 compounds, 0.005% hits; in the data active = maximum fold increase above about 1.5; inconclusive = no clear call, values can overlap the other calls; tested in PC3 cells
ABCB6 inh MLPCN – blocks the human ABCB6 transporter; K562-ABCB6 porphyrin accumulation, flow cytometry, 1 h; stronger effect = lower value; 360,000 compounds, 0.19% hits; Q9NP58; AID 602162; fluorescence ratio to DMSO, % at 10 µM;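 active = fluorescence ratio to DMSO below 75%, the collection mean minus 3 SD; inconclusive = too few cells collected in the well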;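 also: signal is porphyrin accumulated inside mitochondria; 100% equals median channel fluorescence of DMSO control wells; lower ratio means ABCB6 inhibition with less porphyrin fluorescence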
ABCB1 inh – inhibitors of human ABCB1 transporter, ABCG2 counter-screen; P08183; CCRF-Adr cells, JC-1 efflux, flow cytometry; inhibition, % at 6.6 µM; 190,000 compounds, 0.067% hits; in the data active = inhibition above about 40%;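 also: 0% = vehicle and 100% = reference inhibitor; higher value means more JC-1 retained so stronger ABCB1 efflux block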
p97 ATPase inh – human p97 ATPase inhibition; 220,000 compounds, 0.42% hits; P55072; inhibition, % at 8 µM; recombinant p97 ATPase, Kinase-Glo ATP luminescence, 3 h; in the data active = inhibition above about 15%;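 also: 0% = DMSO vehicle and 100% = wells lacking enzyme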
Rad51 HR inh – Rad51 (human) homologous recombination inhibition; AID 1385; hRad51 DNA strand exchange, fluorescence dequenching; 200,000 compounds, 0.085% hits; inhibition, % at 10 µM;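 active = inhibition above 40% at the single screening dose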;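 also: 0% = DMSO control wells and 100% = blanks with heterologous ssDNA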
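Test system: preformed human Rad51 ssDNA filaments; also added: Donor/quencher-labelled 47-bp dsDNA substrate; doses: 10 µM final, single point; times: 37 °C 15-min filament assembly, 30-min compound preincubation, 15-min exchange; detection: FRET fluorescence dequenching, excitation 485 nm, emission 520 nm; read-out basis: Fluorescence-based percent inhibition, control- and blank-normalised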
ABCG2 inh – blocks JC-1 efflux by human ABCG2 transporter. IgMXP3 cells, flow cytometry. inhibition, % at 6.6 µM. 190,000 compounds, 0.1% hits. AID 1325;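 active = inhibition above 80%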;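 also: 0% = DMSO and 100% = nicardipine control wells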
Target sequence (Q9UNQ0 whole entry, looked up): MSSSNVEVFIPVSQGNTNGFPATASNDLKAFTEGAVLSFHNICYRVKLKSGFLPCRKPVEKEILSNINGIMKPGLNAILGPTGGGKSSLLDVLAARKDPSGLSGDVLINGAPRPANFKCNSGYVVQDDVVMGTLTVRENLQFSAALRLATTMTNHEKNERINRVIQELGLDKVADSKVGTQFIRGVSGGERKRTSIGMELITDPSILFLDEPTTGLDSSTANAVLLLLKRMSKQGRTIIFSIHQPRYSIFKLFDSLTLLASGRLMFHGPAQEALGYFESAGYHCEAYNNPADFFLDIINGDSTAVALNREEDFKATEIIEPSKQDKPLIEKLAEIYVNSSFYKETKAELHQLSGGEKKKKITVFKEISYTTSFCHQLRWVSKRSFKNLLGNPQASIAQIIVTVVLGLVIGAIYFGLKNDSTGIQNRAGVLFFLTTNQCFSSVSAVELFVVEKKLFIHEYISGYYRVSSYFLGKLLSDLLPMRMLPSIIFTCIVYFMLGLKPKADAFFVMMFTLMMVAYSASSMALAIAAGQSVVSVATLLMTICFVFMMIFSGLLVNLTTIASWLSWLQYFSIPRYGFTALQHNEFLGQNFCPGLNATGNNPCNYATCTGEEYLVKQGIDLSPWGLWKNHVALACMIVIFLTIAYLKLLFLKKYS
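Read-out basis: Efflux inhibition in percent versus controls | Test system: ABCG2 IgMXP3 and barcoded ABCB1 CCRF-Adr cell mix | Quantity: 3 million cells/mL in well | Schedule: 10 min at 25 °C | Control set: Nicardipine as high control, DMSO as low control | Reagent: JC-1 as fluorescent efflux pump substrate | Signal: Flow cytometry of retained JC-1 fluorescence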
ABCB1 confirm – inhibits human ABCB1 efflux, confirmed at single point; shares compounds with ABCG2 inh; CCRF-Adr cells, JC-1 efflux, flow cytometry; inhibition, % at 6.6 µM; 270 compounds, 7% hits; AID 1451;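 active = inhibition of pump activity above 50%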;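 also: 0% = DMSO and 100% = nicardipine full pump inhibition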
ABCG2 confirm – inhibits human ABCG2 efflux, confirmed at single point; 270 compounds, 6% hits; shares compounds with ABCG2 inh; AID 1453; IgMXP3 cells, JC-1 efflux, flow cytometry; inhibition, % at 6.6 µM;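 active = inhibition above 50%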;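 also: 0% = DMSO wells and 100% = nicardipine pump inhibitor wells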
IgMXP3 fluor – counter-screen for ABCG2 inhibitors: compound fluorescence in IgMXP3 cells | fluorescence at 6.6 µM | shares compounds with ABCG2 inh | 270 compounds, 30% hits | compound autofluorescence 488/530 nm, flow; stronger effect = higher value;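 active = fluorescence in ABCG2-expressing cells above the plate's control-well mean plus 3 SD, cut at about 15 in these data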;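 also: median cell fluorescence with compound minus that of DMSO-treated control cells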
CCRF autofluor – counter-screen for ABCB1 inhibitors: compound fluorescence in CCRF-Adr cells; fluorescence at 6.6 µM; shares compounds with ABCG2 inh; AID 1483; compound autofluorescence 488/530 nm, flow cytometry; stronger effect = higher value; 270 compounds, 30% hits;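 active = fluorescence beyond the plate control mean plus 3 SD, with a fluorescence-to-maximum score over 2, cut at about 25 in these data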
* hit, by the source's call; i = inactive; ? = inconclusive; . = not tested or not shown. A selection: hits, their analogues and other compounds. The true share with any hit is near 0.55%.

SMILES | HSV replic up | ABCB6 inh MLPCN | ABCB1 inh | p97 ATPase inh | Rad51 HR inh | ABCG2 inh | ABCB1 confirm | ABCG2 confirm | IgMXP3 fluor | CCRF autofluor
CCC(Cc1ccccc1)n1c(=S)[nH]c2ccccc2c1=O (centres undefined) | i | 140 | 31 | -1 | 6 | 100* | -10 | 3 | 23* | 57*
CC1CCCC(NC(=O)CCN2C(=O)COc3ccccc32)C1C (centres undefined) | . | 96 | . | . | . | . | . | . | . | .
COc1cc(/C=N\Nc2nc3ccccc3[nH]2)cc(OC)c1OC | i | 92 | 0 | -1 | 3 | 2 | . | . | . | .
CCN(CC)P(=O)(Nc1cccc(C(F)(F)F)c1)c1ccc(N(C)C)cc1NC(=O)c1ccco1 (centres undefined) | i | 92 | 56* | 0 | 1 | 22 | 62* | 13 | -0.04 | 37*
CCc1nc2c(OCCc3cccc(OC)c3)cccn2c1N(C=O)Cc1ccc(OC)cc1 | . | 96 | . | . | . | . | . | . | . | .
Clc1ccc(Cl)c(-c2ccc(/C=N/c3ncn[nH]3)o2)c1 | i | 108 | 4 | -1 | 2 | 83* | 0 | 9 | 1.1 | -0.64
O=C(NCC(O)CO)c1ccc2[nH]c3ccccc3c2c1 (centres undefined) | i | 100 | 0 | 9 | 2 | 0 | . | . | . | .
CC[n+]1c(/C=C/c2c[nH]c3ccccc23)ccc2cc(C)ccc21 | . | . | 23 | -10 | . | 84* | 2 | -59 | 194* | 62*
O=C(NN=Cc1ccccc1C(=O)O)c1ccc(NS(=O)(=O)c2cccs2)cc1 | . | 93 | . | . | . | . | . | . | . | .
O=C(Nc1c(-c2ccc(Cl)cc2)[nH][nH]c1=O)c1ccc(Br)cc1 | . | 101 | . | . | . | . | . | . | . | .
O=C(COC(=O)/C=C/c1ccc(OC(F)F)cc1)Nc1cccc(S(=O)(=O)N2CCOCC2)c1 | . | 102 | . | . | . | . | . | . | . | .
CCc1ccc(OCC(=O)N/N=C(\C)c2ccc(OC(F)F)cc2)cc1 | i | 100 | 4 | 2 | 5 | 104* | -9 | 17 | 15* | 12
O=C(Nc1cccc(/C=C/c2ccccn2)c1)c1ccc(-n2cncn2)c([N+](=O)[O-])c1 | . | 97 | . | . | . | . | . | . | . | .
COc1cccc(-c2nc(N3CC(C)CC(C)C3)c3ccccc3n2)c1O (centres undefined) | . | 106 | 12 | -2 | . | 61 | 72* | 46 | -1.9 | -4.9
CCOc1ccc(Br)cc1S(=O)(=O)N1CCCN(C)CC1 | . | 98 | . | . | . | . | . | . | . | .
CCCCS(=O)(=O)NC(=O)C1(C)CCN1C(=O)C/C=C/c1ccccc1 (centres undefined) | . | 95 | . | . | . | . | . | . | . | .
Cc1cc(=O)n(CCCc2ccccc2)[nH]1 | . | 97 | . | . | . | . | . | . | . | .
COCCNC(=O)CSc1nc2cc(OC)c(OC)cc2c(=O)n1CCC1=CCCCC1 | i | 101 | 19 | 3 | -1 | 88* | 9 | 46 | 1.3 | -1.4
CCOC(=O)c1cc(-c2ccc(Cl)cc2)nc2onc(C)c12 | . | . | 1 | -2 | . | 83* | 2 | 37 | 2.5 | 9.5
CCc1nc2c(OCc3cccc(Cl)c3)cccn2c1N(C)C(=O)c1ccc(OC)cc1 | . | 94 | . | . | . | . | . | . | . | .
Cc1cc(NC(=O)C(C)C)n(-c2nc3ccccc3s2)n1 | i | 95 | 4 | -4 | -13 | 81* | 0 | 30 | 3.2 | 10
CCn1c(SCc2ccccc2Cl)nc2nc3c(cc2c1=O)CCCC3 | i | 94 | 21 | 4 | 10 | 92* | 18 | 16 | 15* | 6.2
CC1(Cc2cccc(C#N)c2)C(=O)Nc2c(Cl)cccc21 (centres undefined) | . | 91 | . | . | . | . | . | . | . | .
O=C(Nc1ccc(F)cc1)NC1CCN(Cc2nnnn2Cc2ccco2)CC1 | i | 91 | 1 | -3 | -3 | 83* | 1 | 21 | -1.7 | -2.9
CC(C)CCC(CCNCc1ccccn1)c1ccc(Cl)cc1 (centres undefined) | . | 94 | . | . | . | . | . | . | . | .
SMILES | HSV replic up | ABCB6 inh MLPCN | ABCB1 inh | p97 ATPase inh | Rad51 HR inh | ABCG2 inh | ABCB1 confirm | ABCG2 confirm | IgMXP3 fluor | CCRF autofluor
NC(=O)Nc1ccc(C(=O)OCC(=O)Nc2sccc2C(N)=O)cc1 | . | 96 | . | . | . | . | . | . | . | .
Cc1cc(C)n(-c2ccc(Cl)c(C(=O)Nc3cc(C(F)(F)F)ccc3Cl)n2)n1 | i | 99 | 9 | 2 | 0 | 116* | 5 | 15 | -1.1 | -1.5
CCN(CCCNC(=O)CCc1nc(-c2ccc(C)cc2)no1)c1cccc(C)c1 | i | 101 | 3 | -4 | 7 | 83* | 2 | 32 | -1.6 | -4.2
COn1c(-c2ccccc2)nc2c1CCc1c-2no[n+]1[O-] | i | 98 | -1 | 8 | -2 | 74 | -1 | 28 | 0.61 | -3
N#CC(C#N)=C1C=C2C=C(N3CCCCC3)CCC2CC1 (centres undefined) | ? | . | 170* | 4 | i | 51 | 62* | 62* | 17* | 67*
CCOc1ccc(OCc2ccc(C(=O)OCc3ccccn3)o2)cc1 | . | 90 | 3 | 0 | . | 87* | 0 | 26 | 0.46 | -2.7
Cc1ccc(N(C(=O)Cn2nnc3ccccc32)C(C(=O)NCc2ccco2)c2ccc(C)o2)cc1 (centres undefined) | i | 91 | 5 | 4 | -2 | 19 | . | . | . | .
Cc1c(CC(=O)NCCCO)c(=O)oc2cc3c(cc12)CCC(C)(C)O3 | . | 96 | . | . | . | . | . | . | . | .
COc1cccc(NC(=O)Nc2ccncc2)c1 | i | 98 | 44* | 1 | . | 59 | 1 | 29 | 0.96 | 5
CCCS(=O)(=O)NC(=O)C1(C)CCCN(C(=O)C2(c3ccc(Cl)cc3)CCCC2)C1 (centres undefined) | . | 103 | . | . | . | . | . | . | . | .
Cc1c(C(=O)NCc2cccnc2)sc2ncn(CC(=O)N3CCCCC3C)c(=O)c12 (centres undefined) | i | 100 | 0 | 0 | 5 | 0 | . | . | . | .
C=CC[C@@H](Cc1ccc(F)cc1)C(=O)OC[C@@H]1CCCN1C(=O)[C@@H](CC=C)CC(=O)N[C@H](CO)Cc1ccccc1 | . | 95 | . | . | . | . | . | . | . | .
O=C(C1CCCCC1)N1CCC(c2nc3c(nnn3Cc3ccccc3Cl)c(=O)[nH]2)CC1 | . | 100 | . | . | . | . | . | . | . | .
CC(C)(C)OC(=O)C[C@H]1C/C=C\C[C@H](CC(=O)N[C@H](CO)Cc2ccccc2)C(=O)N2CCC[C@H]2COC1=O | . | 97 | . | . | . | . | . | . | . | .
Cc1cc(C)cc(NC(=O)c2sc3nc4n(c(=O)c3c2C)CCC4)c1 | . | 92 | . | . | . | . | . | . | . | .

High-throughput results as filed in PubChem BioAssay.
